Experimental data: ChEMBL document CHEMBL1126156, “Multivariate analysis by the minimum spanning tree method of the structural determinants of diphenylethylenes and triphenylacrylonitriles implicated in estrogen receptor binding, protein kinase C activity, and MCF7 cell proliferation” (J Med Chem, 1992)

Experiments:
[1] = test system: MCF7S; assay: Agonistic activity in MCF-7 cell proliferation.; type: functional, Homo sapiens
Method in brief: (§1)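 MCF-7 cells grown in phenol red-free medium with 5% dextran-coated charcoal-treated serum, tested 10 pM to 1 μM. DNA content read after growth. Agonism expressed relative to the maximum response with E2 (=100%), whatever the concentration. EC50 (50% of maximum response) taken from two separate experiments.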

[2] = test system: MCF7S; assay: Agonist activity against MCF-7 cell proliferation; type: functional, cell-based; conditions: Homo sapiens; method in brief: as §1
[3] = test system: BT-20; assay: (§2) Cytotoxic effect on ER-negative BT20 cell proliferation; type: functional, Homo sapiens; set-up: concentration or dose not given beside the values
Method in brief: (§3)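 ER-negative BT20 cells, no E2, test compound at 3–10 μM for 6 days. DNA read as percent of untreated control. IC30 is the concentration inhibiting growth by 30%; percent inhibition taken at 10⁻⁵ M. Means of two experiments, triplicate wells.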

[4] = test system: BT-20; assay: as §2; type: functional; conditions: Homo sapiens; method in brief: as §3
[5] = biological target: T1, Protein kinase C, PKC; classical (Rattus norvegicus) (UniProt P05696+P68403+P63319); assay: The percent stimulation or inhibition of protein kinase C III activity was determined for phosphatidylserine (PS) and diolein(PS+DO) in the presence of [Ca2+]; type: protein assay; set-up: concentration or dose not given beside the values; conditions: values are per cent of control
Method in brief: (§4)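 Type III (α) PKC purified from rat brain soluble fraction, assayed with calf thymus H1 histone, 0.1 mM Ca2+, 5 mM magnesium acetate, 10 μM [32P]ATP, 2 μg/mL phosphatidylserine plus 0.2 μg/mL diolein. Compounds mostly at 10⁻⁴ M; activity expressed as percent of control.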

[6] = biological target: T1, Protein kinase C, PKC; classical (Rattus norvegicus); assay: Percent stimulation or inhibition of protein kinase C III activity for phosphatidylserine (PS) in the presence of [Ca2+].; type: protein assay; set-up: concentration or dose not given beside the values; conditions: values are per cent of control
Method in brief: (§5)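 Purified type III (α) PKC from rat brain soluble fraction. Substrate calf thymus H1 histone with 0.1 mM Ca2+, 5 mM magnesium acetate, 10 μM [32P]ATP and 2 μg/mL phosphatidylserine, no diolein. Most compounds at 10⁻⁴ M, given as percent of control activity.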

[7] = test system: MCF7S; assay: (§6) Antagonist activity against MCF-7 cell proliferation; type: functional, cell-based; conditions: Homo sapiens
Method in brief: (§7)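 Phenol red-free MCF-7 cultures with 5% dextran-coated charcoal-treated serum, stimulated by 0.1 nM E2. Proliferation read as DNA content after 8 days relative to E2 alone. Percent antagonism is the inhibition at 10⁻⁶ M test compound versus 10⁻¹⁰ M E2. IC50 (50% of maximum response) from two separate experiments.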

[8] = test system: MCF7S; assay: as §6; type: functional, Homo sapiens; method in brief: as §7
[9] = biological target: Estrogen receptor (Bos taurus) (UniProt Q9XSB5+P49884); assay: Relative binding affinity for calf uterus estrogen receptor after 2 hr at 0 degree C; type: protein assay
Method in brief: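 Calf uterus cytosol ER incubated 2 h at 0 °C with [6,7-3H]-17β-estradiol and competitor. RBA given relative to estradiol (=100%), mean of at least four determinations.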

[10] = test system: MCF7S; assay: Cytostatic activity against MCF-7 cell proliferation.; type: functional, Homo sapiens; set-up: concentration or dose not given beside the values
Method in brief: (§8)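 MCF-7 cells in phenol red-free charcoal-treated medium given 10⁻⁶ M E2 plus test compound (3–10 μM), 6 days of growth. DNA expressed as percent of E2-treated cells. IC30 is the concentration giving 30% inhibition. Percent inhibition taken at 10⁻⁵ M, or at 10⁻⁶ M in a second series. Means of two experiments.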

[11] = species: Rattus norvegicus; assay: Percent stimulation or inhibition of protein kinase C III activity for protamine sulfate in the presence of EGTA.; set-up: concentration or dose not given beside the values; conditions: values are per cent of control
Method in brief: (§9)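 Rat brain type III (α) PKC, purified, with protamine sulfate as substrate and 0.5 mM EGTA in place of Ca2+, phosphatidylserine and diolein; 5 mM magnesium acetate, 10 μM [32P]ATP. Most compounds at 10⁻⁴ M; percent of control activity.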

[12] = test system: MCF7S; assay: Cytotoxic effect on MCF-7 cell proliferation; type: functional; conditions: Homo sapiens; method in brief: as §8
[13] = test system: MCF7S; assay: Cytostatic activity against MCF-7 cell proliferation; type: functional, Homo sapiens
Method in brief: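 MCF7 (ER-positive) human breast cancer cells grown in 24-well plates in phenol red-free medium with 5% dextran-coated charcoal, with 10⁻⁶ M E₂ added. Cells exposed to compound for 6 days, then DNA measured and expressed as percent of E₂-alone DNA. Triplicate wells per experiment; values are means of two experiments.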

[14] = biological target: T1, Protein kinase C, PKC; classical (Rattus norvegicus); assay: (§10) Percent stimulation or inhibition of protein kinase C with [Ca2+] for phosphatidylserine and diolein(PS+DO); type: protein assay; conditions: for residual activity: values are per cent of control; method in brief: as §4
[15] = species: Rattus norvegicus; assay: Percent stimulation or inhibition of protein kinase C with EGTA for protamine sulfate; conditions: concentration not given here; method in brief: as §9
[16] = biological target: T1, Protein kinase C, PKC; classical (Rattus norvegicus); assay: Percent stimulation or inhibition of protein kinase C with [Ca2+] for phosphatidylserine (PS); type: protein assay; conditions: values are per cent of control; method in brief: as §5
[17] = biological target: T1, Protein kinase C, PKC; classical (Rattus norvegicus); assay: as §10; type: protein assay; set-up: concentration or dose not given beside the values; conditions: values are per cent of control; method in brief: as §4

Compound	EC50 [2] [µM]	residual activity [5] [%]	residual activity [6] [%]	IC50 [7] [µM]	RBA [9] [%]	residual activity [11] [%]	inhibition ([14]; concentration not given here) [%]	inhibition [15] [%]	residual activity [16] [%]	residual activity [14] [%]	residual activity [17] [%]	Agonism [1] [%]	Inhibition [3] [%]	IC30 [4] [µM]	Antagonism [8] [%]	Inhibition [10] [%]	IC30 [12] [µM]	Inhibition [13] [%]
CC(C)N(CCOc1ccc(C(=C(C#N)c2ccccc2)c2ccc(OCCN(C(C)C)C(C)C)cc2)cc1)C(C)C	0.00084	8	18	0.325	0.03	85						29	89	3.2	79	97	2.7	
CCN(CC)CCOc1ccc(C(C#N)=C(c2ccc(O)cc2)c2ccc(O)cc2)cc1	0.0008	0	7	0.2		105						45	50	3	50	68	6	
CC/C(=C(/c1ccc(O)cc1)c1ccc(OCCN(C)C)cc1)c1ccccc1		14	32			100						61						74
Cc1ccc(/C(=C(\C#N)c2ccc(O)cc2)c2ccc(O)cc2)cc1									88	68	68	73				54		

The next lines start with results.

EC50 [2] [µM]	residual activity [5] [%]	residual activity [6] [%]	IC50 [7] [µM]	RBA [9] [%]	residual activity [11] [%]	inhibition ([14]; concentration not given here) [%]	inhibition [15] [%]	residual activity [16] [%]	residual activity [14] [%]	residual activity [17] [%]	Compound	Agonism [1] [%]	Inhibition [3] [%]	IC30 [4] [µM]	Antagonism [8] [%]	Inhibition [10] [%]	IC30 [12] [µM]	Inhibition [13] [%]
					88	57	88				CN(C)c1ccc(C(=C(C#N)c2ccccc2)c2ccc(N(C)C)cc2)cc1	85				48		
								119	87	87	Cc1ccc(/C(=C(\C#N)c2ccccc2)c2ccc(O)cc2)cc1	53				60		
0.011	23			0.1	103			46			CC(C)N(CCOc1ccc(C(C#N)=C(c2ccccc2)c2ccccc2)cc1)C(C)C	93	36	9	10	30	10	
> 1	86	118	> 1		78						CC(C)CCOc1ccc(C(=C(C#N)c2ccccc2)c2ccc(OCCC(C)C)cc2)cc1	0	37	9	0	3	> 10	
